# Measurements reported in ChEMBL document CHEMBL3414541, “Discovery of new thienopyrimidinone derivatives displaying antimalarial properties toward both erythrocytic and hepatic stages of Plasmodium” (Eur J Med Chem, 2015).
# pIC50: −log10 of the molar value.
# Assays:
# [1] = Selectivity index, ratio of CC50 for human HepG2 cells to IC50 for chloroquine-sensitive Plasmodium falciparum 3D7 infected in human erythrocytes; type: functional
# Procedure, shortened: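 SI = HepG2 CC50 (72 h MTT) / P. falciparum IC50. […] Cultures were exposed 72 h at 37 °C to compound (DMSO final <0.5%), in duplicate. Growth was read by SYBR Green I lysis fluorescence (ex 497, em 520 nm), from three independent experiments.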
# [2] = Cytotoxicity against human HepG2 cells expressing CD81 assessed as cell viability after 72 hrs by MTT assay; type: cell-based
# [3] = Selectivity index, ratio of CC50 for human HepG2 cells expressing CD81 to IC50 for liver stage of Plasmodium yoelii 17X NL sporozoites infected in human HepG2 cells expressing CD81; type: functional
# Plasmodium falciparum [4] = test: Antiplasmodial activity against multi-drug resistant Plasmodium falciparum K1 infected in human erythrocytes assessed as parasite growth inhibition after 72 hrs by SYBR Green I dye-based fluorescence assay; type: functional, organism-based; conditions: read-out: IC50
# Plasmodium yoelii = test: Antiplasmodial activity against liver stage of Plasmodium yoelii 17X NL sporozoites infected in human HepG2 cells expressing CD81 after 48 hrs by DAPI staining-based immunofluorescence analysis; type: functional, organism-based; conditions: HepG2, 48 h
# Procedure, shortened: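 HepG2/CD81 cells were grown in D-MEM with 10% FBS. 25×10^3 cells/well went on collagen-coated wells; after 24 h they received compound and 5000 P. yoelii sporozoites together, then were spun 900 × g for 10 min at 4 °C. Treatment was renewed at 3 h and 24 h. At 48 h cells were methanol-fixed, stained with anti-HSP70 immunofluorescence, and parasites counted by microscopy. IC50 is 50% fewer parasites than in 0.5% DMSO controls.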
# Plasmodium falciparum [5] = test: Antiplasmodial activity against chloroquine-sensitive Plasmodium falciparum 3D7 infected in human erythrocytes assessed as parasite growth inhibition after 72 hrs by SYBR Green I dye-based fluorescence assay; type: functional, organism-based
# Procedure, shortened: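 Parasites grown in A+ human erythrocytes (2.5% haematocrit) in RPMI 1640 with 25 mM HEPES, 25 mM NaHCO3 and 10% A+ serum, at 37 °C under 6% CO2/14% O2/80% N2. Rings were sorbitol-synchronized. Compounds in DMSO (<0.5% final) were incubated 72 h at 2% haematocrit and 1% parasitaemia. SYBR Green lysis read at ex 497/em 520 nm; duplicates; IC50 from three independent experiments.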
# [6] = (§1) Cytotoxicity against human HepG2 cells assessed as cell viability after 72 hrs by MTT assay; type: cell-based; conditions: HepG2 cells
# Procedure, shortened: (§2)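 Cells were kept in RPMI with 10% FBS. 5×10^3 cells/well were settled 24 h, then exposed to compound from DMSO (final <0.5%): CHO for 24 h, HepG2 for 72 h, in duplicate. Wells were checked for precipitate. MTT was added for 2 h at 37 °C, formazan dissolved in DMSO, and A570 read (630 nm reference). Viability is % of untreated cells; CC50 from non-linear regression, mean of three experiments.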
# [7] = Selectivity index, ratio of CC50 for human HepG2 cells to IC50 for multi-drug resistant Plasmodium falciparum K1 infected in human erythrocytes
# Plasmodium falciparum [8] = test: Antiplasmodial activity against multi-drug resistant erythrocytic stage of Plasmodium falciparum K1 isolated from synchronized culture assessed as reduction in parasitemia at 5 X IC50 measured for 32 hrs by spectrophotometric analysis relative to control; type: functional; parameters: scale not given: the % may be the effect or the level left
# Procedure, shortened: (§3)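 K1 cultures were synchronized to an 8-h window with 5% D-sorbitol and held in 24-well plates at 0.8% parasitemia and 4% hematocrit. They received 8-h compound pulses (DMSO <0.5%) at successive points of the cycle, then three washes and culture to the ring stage of the next cycle. Fluorescence read at 497/520 nm; % growth inhibition versus DMSO control; chloroquine as positive control.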
# Plasmodium falciparum [9] = test: Antiplasmodial activity against multi-drug resistant erythrocytic stage of Plasmodium falciparum K1 isolated from synchronized culture assessed as reduction in parasitemia at 5 X IC50 measured for 8 hrs by spectrophotometric analysis relative to control; type: functional; parameters: scale not given: the % may be the effect or the level left; procedure, shortened: as §3
# Plasmodium berghei = test: Antiplasmodial activity against chloroquine-sensitive Plasmodium berghei NK65 infected in Swiss mouse assessed as reduction in parasitemia at 2.5 mg/kg, ip bid administered for 4 days measured on day 4 by Giemsa staining relative to control; type: functional; parameters: scale not given: the % may be the effect or the level left; conditions: route intraperitoneal
# Procedure, shortened: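 Male Swiss mice (20 ± 2 g) were infected on day 0 with 10^7 parasitized cells in 0.9% saline. Groups of 5 were dosed ip at 2.5 mg/kg twice a day from day 0 to day 3.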
# Toxoplasma gondii = test: Antitoxoplasmic activity against tachyzoite stage of Toxoplasma gondii PRU transfected with beta galactosidase infected in HFF assessed as parasite growth inhibition after 96 hrs by colorimetric microtiter assay; type: functional
# Procedure, shortened: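 Confluent HFF monolayers (1×10^4 seeded) were infected with 2×10^3 PRU-β-Gal tachyzoites for 3 h. Compounds from DMSO (final <0.5%) were then added in triplicate for 96 h at 37 °C. CPRG was added at 500 µM final for 24 h more, then A570 read (630 nm reference). IC50 came from non-linear regression, mean of three experiments.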
# [10] = Genotoxicity in DNA (unknown origin) incubated for 24 hrs in dark condition by methyl green displacement assay
# Procedure, shortened: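 DNA-methyl green (4 mg in 20 mL 0.05 M Tris-HCl pH 7.5 with 7.5 mmol/L MgSO4) was shaken 24 h at 37 °C. It was then added to compound from DMSO (final <0.5%). A630 was read, and read again after 24 h at room temperature in the dark. DC50 is the concentration displacing 50% of methyl green.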
# Salmonella typhimurium [11] = test: Mutagenicity in Salmonella typhimurium TA100 at 2.5 mM after 1 hr by Ames test in absence of S9 fraction; type: toxicity, organism-based; conditions: salmonella enterica subsp. enterica serovar typhimurium, 2500 µM
# Procedure, shortened: (§4)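 Tester strains were grown overnight in nutrient broth. 0.1 mL culture was incubated 1 h at 37 °C with shaking with compound (2.5–25 mM DMSO solutions), with or without 4% S9 mix. Top agar was added and the mix plated on Vogel-Bonner agar. Revertants were counted after 48 h at 37 °C in the dark. A twofold rise over spontaneous revertants counts as mutagenic.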
# Leishmania donovani = test: Antileishmanial activity against promastigote stage of Leishmania donovani assessed as parasite growth inhibition after 72 hrs by MTT assay; type: functional, organism-based
# Procedure, shortened: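 L. donovani promastigotes were grown at 27 °C in Schneider's medium with 10% FBS. 1×10^6 log-phase cells/well were exposed to compound from DMSO (final <0.5% v/v) for 72 h at 27 °C, in duplicate. MTT was then added for 6 h, formazan dissolved in DMSO, and A570 read (630 nm reference). IC50 came from non-linear regression, mean of three independent experiments.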
# [12] = Inhibition of Plasmodium falciparum DHFR after 48 hrs
# Procedure, shortened: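 Recombinant S. cerevisiae whose own DHFR is replaced by the P. falciparum DHFR domain was used. 1×10^4 cells were grown in YEPD with compound from DMSO (final <0.5%) at 30 °C for 48 h, in duplicate. Growth was read as A660. IC50 (50% growth inhibition) came from non-linear regression.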
# Plasmodium falciparum [13] = test: Antiplasmodial activity against multi-drug resistant Plasmodium falciparum K1 infected in human erythrocytes assessed as parasite growth inhibition after 72 hrs by SYBR Green I dye-based fluorescence assay in presence of ascorbic acid; type: functional, organism-based; conditions: K1, 72 h
# Procedure, shortened: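 Same SYBR Green I 72 h growth assay on the K1 strain (2% haematocrit, 1% parasitaemia, 37 °C, 6% CO2/14% O2/80% N2, DMSO <0.5%), with 800 µM ascorbic acid in the medium as radical trap. Duplicates; artesunate as positive control; IC50 derived.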
# HepG2 = test: as §1; type: cell-based; conditions: hepg2, 72 h, 72 h, read-out: CC50; procedure, shortened: as §2
# Salmonella typhimurium [14] = test: Mutagenicity in Salmonella typhimurium TA100 at 2.5 mM after 1 hr by Ames test in presence of S9 fraction; type: toxicity, organism-based; conditions: salmonella enterica subsp. enterica serovar typhimurium, s9, 1 h, 2500 µM
# Procedure, shortened: (§5)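 Tester strains were grown overnight in nutrient broth. Top agar was added and the mix plated on Vogel-Bonner agar. Revertants were counted after 48 h at 37 °C in the dark. A twofold rise over spontaneous revertants counts as mutagenic.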
# [15] = Cytotoxicity against CHO cells assessed as cell viability after 24 hrs by MTT assay; type: cell-based, Cricetulus griseus; conditions: chinese hamster; procedure, shortened: as §2
# [16] = Inhibition of hemozoin polymerization after 24 hrs by spectroscopic analysis; type: functional
# Procedure, shortened: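 Hemozoin (4 mM solution in 0.1 M NaOH) was mixed with compound at drug:heme ratios of 1:1 to 8:1, in triplicate. Acetic acid was added to pH 3, and samples were incubated 24 h at 37 °C. Soluble, DMSO-soluble and pellet fractions were separated by centrifugation. Each fraction was quantified at A405 against a hemozoin standard curve. IC50 is 50% decrease in polymerization.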
# Salmonella typhimurium [17] = test: Mutagenicity in Salmonella typhimurium TA97A at 2.5 mM after 1 hr by Ames test in absence of S9 fraction; type: toxicity, organism-based; conditions: salmonella enterica subsp. enterica serovar typhimurium, 2500 µM; procedure, shortened: as §4
# Salmonella typhimurium [18] = test: Mutagenicity in Salmonella typhimurium TA97A at 2.5 mM after 1 hr by Ames test in presence of S9 fraction; type: toxicity, organism-based; conditions: salmonella enterica subsp. enterica serovar typhimurium, s9, 1 h, 2500 µM; procedure, shortened: as §5
# [19] = Cytotoxicity against human HepG2 cells expressing CD81 assessed as cell viability after 72 hrs by CellTiter-glo assay; type: cell-based
# Plasmodium falciparum [20] = test: Antiplasmodial activity against multi-drug resistant Plasmodium falciparum K1 after 72 hrs by SYBR Green I dye-based fluorescence assay; conditions: K1, 72 h
Compound,Ratio CC50/IC50 [1],CC50 at 72 h [2],Ratio CC50/IC50 [3],pIC50 (Plasmodium falciparum [4]),pIC50 (Plasmodium yoelii),pIC50 (Plasmodium falciparum [5]),CC50 at 72 h [6],Ratio CC50/IC50 [7],pIC50 (Toxoplasma gondii),DC50 [10],Activity (Salmonella typhimurium [11]),pIC50 (Leishmania donovani),pIC50 [12],pIC50 (Plasmodium falciparum [13]),CC50 (HepG2),Activity (Salmonella typhimurium [14]),pIC50 [16],Activity (Salmonella typhimurium [17]),Activity (Salmonella typhimurium [18]),other results
CC(C)(C)Nc1nc2cc(-c3ccc(Cl)cc3)sc2c(=O)[nH]1.O=C(O)/C=C/C(=O)O,93,> 120 µM,>2000,6.10,7.22,6.77,15.6 µM,78,,,,,,,,,,,,
Cc1ccc(-c2cc3nc(NC(C)(C)C)[nH]c(=O)c3s2)cc1.Cl,686,> 143 µM,>4086,7.35,7.46,7.46,24 µM,533,,,,,,,,,,,,Activity (Plasmodium falciparum [8]): 30%; Activity (Plasmodium falciparum [9]): 41%; Activity (Plasmodium berghei): 45%
Cc1ccc(-c2cc3nc(NC(C)(C)C)[nH]c(=O)c3s2)cc1,183,,,6.70,,6.85,,128,< 5.00,> 25000 µM,Non-toxic,< 5.00,< 3.30,6.70,25.6 µM,Non-toxic,1.67,Non-toxic,Non-toxic,CC50 at 24 h [15]: 27.5 µM
Cc1ccc(-c2cc3nc(NC(C)C)[nH]c(=O)c3s2)cc1,202,,,6.10,,6.61,,62,< 5.00,> 25000 µM,Non-toxic,< 5.00,< 3.60,6.05,49.4 µM,Non-toxic,< 1.60,Non-toxic,Non-toxic,
CCN(CC)CCCC(C)Nc1ccnc2cc(Cl)ccc12 (centres undefined) [CHLOROQUINE],,,,,5.78,,,,,,,,,,,,2.84,,,CC50 at 72 h [19]: 1.6 µM; CC50 at 24 h [15]: 155 µM; Activity (Plasmodium berghei): 85%
CN(C)c1nc2cc(-n3cnc4cc(-c5ccc(Cl)cc5)sc4c3=O)ccc2n1CCCN1CCCC1,,,,,,,,,,,,,,,,,,,,pIC50 (Plasmodium falciparum [20]): > 5.00
CC(C)(C)Nc1nc2cc(-c3ccc(Cl)cc3)sc2c(=O)[nH]1,44,,,6.10,,6.46,,19,< 5.00,> 25000 µM,Non-toxic,< 5.00,< 3.60,6.10,15 µM,Non-toxic,< 1.60,Non-toxic,Non-toxic,
Cc1ccc(-c2cc3nc(NC(C)C)[nH]c(=O)c3s2)cc1.O=C(O)/C=C/C(=O)O,148,> 111 µM,>925,6.10,6.92,,26.9 µM,135,,,,,,,,,,,,"pIC50 (Plasmodium falciparum [5]; Plasmodium falciparum, 3D7, 72 h): 6.74"
